Bioassay records from PubChem BioAssay.
The full list was thinned out, with hits kept by preference.
ERAP1 inh: human ERAP1 aminopeptidase inhibitors, primary screen, biochemical, single point, plate reader; recombinant ERAP1, Leu-AMC fluorescence, 60 min; inhibition, % at 10.7 µM; actives 0.15% (n = 340,000); AID 652197, 2013;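 active = mean replicate inhibition of at least 30%, or all replicates individually reaching that 30% level; inactive = mean below 30% and not every replicate reaching it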;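 note: 0% = neutral control wells and 100% = L-leucinethiol positive control wells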
FGF22 binding: binders of human FGF22 protein, primary screen, FGF22 synaptogenesis inhibitor project, biophysical, thermal shift, single point; Fibroblast growth factor 22 (Homo sapiens), Q9HCT0; recombinant FGF22 thermal shift, SYPRO orange fluorescence; percent of sucrose octasulfate shift, DMSO zero; activity (Tm shift, normalised), % at 9.99 µM; actives 1.5% (n = 340,000);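 active = mean Tm shift, scaled 0 neutral to 100 positive control, at about 1.3% or above, every replicate too, limit read from the data; inconclusive = no clear call, values can overlap the other calls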
ERp5 inh: inhibitors of ERp5-driven insulin aggregation, primary screen, biochemical, turbidity, absorbance 650 nm, single point | Protein disulfide-isomerase A6 (Homo sapiens), Q15084 | 90 min | inhibition, % at 9.99 µM | actives 0.05% (n = 350,000) | AID 651711, 2012;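 active = mean replicate inhibition above about 25%, with every replicate also reaching it, limit read from the data, passing the limit was not always enough; inconclusive = only one of those two criteria met; inactive = neither criterion met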
S100A4 inh HTS: inhibitors of S100A4-myosin IIA peptide binding, primary screen, biochemical, fluorescence polarization, TAMRA-MyoIIA peptide | Protein S100-A4 (Homo sapiens), P26447 | inhibition, % at 10.7 µM | actives 0.14% (n = 360,000) | AID 652163, 2013;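 active = mean inhibition of at least 70% across replicates, with every replicate also reaching that level; inconclusive = mean inhibition reaches 70% but some replicates fall short; inactive = mean inhibition below 70%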
Target sequence (P26447 whole entry, looked up): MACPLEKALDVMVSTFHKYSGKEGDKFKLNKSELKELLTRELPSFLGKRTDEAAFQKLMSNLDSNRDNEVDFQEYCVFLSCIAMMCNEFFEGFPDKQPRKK
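System – human S100A4 monomer protein, biochemical binding assay · Buffer or medium – Calcium-containing HEPES buffer, pH 7.2 · Timing – 5 min between mix addition and reading · Also added – TAMRA-labelled myosin IIA heavy-chain peptide probe, 5 nM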
PDI turbidity: inhibitors of human PDI, primary screen, biochemical, turbidity, single point, plate reader. Protein disulfide-isomerase (Homo sapiens), P07237. PDI insulin aggregation turbidity, A650, 90 min. inhibition, % at 10 µM. actives 0.052% (n = 350,000);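 active = mean inhibition across replicates of 30% or more, whatever share of single replicates reach that level; inconclusive = mean inhibition below 30% while every single replicate reaches 30%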
Target sequence (P07237 whole entry, looked up): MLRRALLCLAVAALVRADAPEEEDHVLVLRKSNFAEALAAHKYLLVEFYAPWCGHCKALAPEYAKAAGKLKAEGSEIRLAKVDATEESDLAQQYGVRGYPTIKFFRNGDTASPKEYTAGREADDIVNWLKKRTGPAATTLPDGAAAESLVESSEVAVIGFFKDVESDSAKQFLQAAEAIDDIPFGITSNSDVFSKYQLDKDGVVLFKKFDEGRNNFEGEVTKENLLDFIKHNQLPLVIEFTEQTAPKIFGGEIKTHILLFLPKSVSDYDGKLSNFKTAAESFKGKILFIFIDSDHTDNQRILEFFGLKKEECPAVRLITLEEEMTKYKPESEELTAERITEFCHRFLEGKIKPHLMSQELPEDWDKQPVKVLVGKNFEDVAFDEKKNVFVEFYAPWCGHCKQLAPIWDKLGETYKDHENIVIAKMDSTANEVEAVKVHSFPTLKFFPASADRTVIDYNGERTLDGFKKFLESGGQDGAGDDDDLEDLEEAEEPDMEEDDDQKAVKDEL
The depositor's hits bear a star; ? = inconclusive; / = no result shown.

SMILES | ERAP1 inh | FGF22 binding | ERp5 inh | S100A4 inh HTS | PDI turbidity
CCCc1cc(=O)oc2cc(C)cc(OCC(=O)NC(Cc3ccc(Cl)cc3)C(=O)O)c12 (configuration not stated) | 4 | 0 | 4 | -10 | /
BrC(/C=N/N1CCN(Cc2ccccc2)CC1)=C/c1ccccc1 | 1 | 0 | 3 | -1 | -4
CC(Oc1ccc2c(-c3ccccc3)cc(=O)oc2c1)C(=O)NCCN1CCOCC1 (configuration not stated) | 2 | 43* | 7 | -3 | -8
CN(CC(=O)Nc1ccc(Cl)c(C(F)(F)F)c1)S(=O)(=O)c1cnc[nH]1 | -3 | 0 | 1 | -20 | -12
CC1(C)CC(N2CCOCC2)=CC(=[N+]2CCOCC2)C1 | 22 | 0 | 5 | 6 | 11
COc1ccc(N2CCN(C(c3cccs3)C(C)NC(=O)c3ccc4c(c3)OCO4)CC2)cc1 (configuration not stated) | 1 | 43* | -4 | -3 | -1
O=C(Nc1nc(-c2cc3ccccc3o2)cs1)c1ccc(S(=O)(=O)N2CCCC2)cc1 | 2 | 43* | 5 | -1 | -5
O=C(C[C@@H]1C[C@H]2c3cc(NC(=O)NC4CCCC4)ccc3O[C@H]2[C@@H](CO)O1)NCCc1ccccc1 | 0 | 0 | 0 | 8 | /
C/C(CC(=O)Nc1ccccc1Cl)=N\NC(=O)C(=O)NCCO | -1 | 0 | 0 | 2 | 1
CCc1cccc2c(C(=O)COC(=O)c3ccc([N+](=O)[O-])s3)c[nH]c12 | 0 | 44* | 4 | 2 | -11
O=[N+]([O-])c1cccnc1NCc1cccs1 | -1 | 43* | -2 | -3 | -10
O=C1C[C@H](c2ccc(O)cc2)Oc2cc(O[C@@H]3O[C@H](CO)[C@@H](O)[C@H](O)[C@H]3O)cc(O[C@@H]3O[C@H](CO)[C@@H](O)[C@H](O)[C@H]3O)c21 | 2 | 0 | 0 | 1 | 39*
COc1ccccc1NC(=O)CNC(=O)c1ccc([N+](=O)[O-])cc1 | -4 | 0 | -2 | 4 | 1
CCOC(=O)C1(CCCc2ccccc2)CCN(C(=O)c2cnc(C)cn2)CC1 | -5 | 44* | -1 | -6 | 6
CN1C[C@@H]2C[C@@H](c3cccn3-c3nccs3)N3CCC[C@@]23C1=O | 3 | 43* | 3 | 4 | -5
COc1ccc2cc(CN(CC3CCCO3)C(=S)NCc3ccco3)c(=O)[nH]c2c1 (configuration not stated) | 3 | 43* | 3 | 0 | 3
CC(C)CCN(C)[C@H]1C[C@H]2c3[nH]c4ccccc4c3CCN2C[C@H]1[C@H](C)O | -1 | 0 | 1 | -8 | /
CCN1C(=O)C(CC(=O)Nc2ccccc2)N(Cc2ccccn2)C1=S (configuration not stated) | 1 | 0 | -7 | -5 | 6
CSc1nc2nc3c(cc2c(=O)n1-c1ccccc1)COC(C)(C)C3 | 1 | 43* | 2 | 15 | -3
Cc1c(C(=O)OCC(=O)N2CC(C)CC(C)C2)oc2ccccc12 (configuration not stated) | 0 | 46* | -7 | 3 | 1
CCn1cc(C(=O)O)c(=O)c2cc(F)c(N3CCN(C(=S)Nc4ccc(OC)cc4)CC3)cc21 | -2 | 0 | ? | -1 | -2
COc1ccc(CCNC(=O)C(NC(=O)OCc2ccccc2)C(C)C)cc1OC (configuration not stated) | 6 | 0 | 0 | 0 | -2
C/C(O)=C(/C=NCC(=O)O)C(=O)Nc1nccs1 | -1 | 43* | 6 | -11 | 8
CCOCCCNC(=O)/C(C#N)=C/c1cc(C)c(O)c(C)c1 | 1 | 43* | 1 | -6 | 11
CCCNC(=O)C[C@@H]1C[C@H]2c3cc(NS(C)(=O)=O)ccc3O[C@H]2[C@@H](CO)O1 | 2 | 0 | 56* | 2 | /
SMILES | ERAP1 inh | FGF22 binding | ERp5 inh | S100A4 inh HTS | PDI turbidity
c1ccc(Nc2cccc3c(Nc4ccccc4)cccc23)cc1 | / | 0 | 8 | -15 | 1
C[C@H]1CN([C@@H](C)CO)S(=O)(=O)c2ccc(-c3ccccc3F)cc2O[C@H]1CN(C)CC1CC1 | 1 | 0 | -5 | 43 | /
COc1ccc(S(=O)(=O)N2CCC(C(=O)N[C@H](C(=O)NCc3ccccc3)C(C)C)CC2)cc1 | -3 | 44* | 9 | -2 | -1
COCCNC(=O)CCn1nc(-c2ccc(Cl)cc2)c2ccccc2c1=O | / | / | / | / | 4
C[C@@H]1CCCCO[C@H](CN(C)CC2CCCCC2)[C@H](C)CN([C@@H](C)CO)C(=O)c2cc(NC(=O)Nc3cccc4ccccc34)ccc2O1 | -3 | 0 | 6 | -3 | /
CCOc1ccc2[nH]c(=O)c(CN(CCCN3CCOCC3)Cc3nnnn3Cc3ccc(OC)cc3)cc2c1 | -1 | 43* | 4 | -1 | -3
Nc1cc(C(=O)OCC(=O)NCc2ccc(F)cc2)ccc1Cl | -1 | 44* | 0 | -3 | -4
CS(=O)(=O)c1ccc(C(=O)OCC(=O)N2CCOCC2)cc1[N+](=O)[O-] | 7 | 0 | 3 | 18 | 5
CN(C)/C=C1\C(=O)N(c2ccc(Cl)c(Cl)c2)CS1(=O)=O | 1 | 43* | 2 | -11 | 0
FC(F)Oc1ccc(NC(=S)N2CCN(Cc3ccccc3)CC2)cc1 | -1 | 44* | -1 | -1 | 6
NNC(=O)c1ccc(CN2C(=O)c3cccc4cccc2c34)cc1 | 3 | 44* | 5 | 0 | 2
O=C(NCCNc1ccc([N+](=O)[O-])cc1C(F)(F)F)c1cccc(F)c1 | / | / | / | / | -9
Cc1ccc(/C=C/C(=O)O)cc1S(=O)(=O)NCc1ccco1 | -4 | 43* | -11 | -17 | -18
CN(C)CCCNC(=S)Nc1ccc(Oc2ccccc2)cc1 | 0 | 43 | -5 | 4 | -6
CC(C)NC(=O)Nc1ccc2c(c1)C(=O)N([C@H](C)CO)C[C@@H](C)[C@H](CN(C)C(=O)Nc1ccccc1)OCCCC[C@@H](C)O2 | 4 | -1 | -1 | 9 | /
COCC(=O)N1C[C@@H]2[C@H](c3ccccc31)[C@@H](CO)N2C(=O)C1CCCC1 | -2 | 0 | -2 | 11 | /
Cc1ccc2nc3n(c(=O)c2c1)-c1ncccc1C(=O)NC3Cc1ccc(O)cc1 (configuration not stated) | 2 | 0 | -6 | -2 | 37*
Cc1ccc(Cn2ccc(NC(=O)c3noc4c3CCc3ccccc3-4)n2)cc1 | / | / | / | / | -4
CC(C)NS(=O)(=O)c1ccc2c3c(cccc13)CC2 | -1 | 0 | 13 | -2 | -4
O=C(CNC(=O)c1ccccc1)OCc1nc2ccccc2s1 | -2 | 43* | -4 | 18 | 1
Cc1noc(C)c1NC(=O)N(C)C[C@H]1Oc2cc(C#CCC3CCCC3)ccc2S(=O)(=O)N([C@H](C)CO)C[C@@H]1C | 1 | -1 | 5 | 6 | /
Cn1nnnc1SCC(=O)N1N=C(c2ccc(Cl)cc2)CC1c1ccco1 (configuration not stated) | 1 | 0 | -2 | -2 | 13
O=Cc1cn(CC(O)CN2CCCCC2)c2ccccc12 (configuration not stated) | 0 | 0 | 2 | -12 | 2
